Results published in ChEMBL document CHEMBL1629488, “Synthesis and biological evaluation of 2-(3',4',5'-trimethoxybenzoyl)-3-aryl/arylaminobenzo[b]thiophene derivatives as a novel class of antiproliferative agents” (Eur J Med Chem, 2010).
The source made the active and inactive calls. No cut-off for these calls is given here.

Tests used:
[1] = tested on: A549; assay: Antiproliferative activity against human A549 cells after 72 hrs by MTT assay; type: functional, cell-based; details: A549, 72 h
Outline: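 A549 and HeLa cells grown in DMEM with 10% FBS and penicillin/streptomycin. Plated at 8 × 10^3 cells/well and held 18 h at 37 °C in 5% CO2. Medium replaced with compound in complete medium at varied concentrations for 72 h at 37 °C, then MTT read.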

[2] = tested on: HL-60; assay: Antiproliferative activity against human HL60 cells after 72 hrs by MTT assay; type: functional, cell-based; details: HL-60, 72 h
[3] = tested on: Jurkat; assay: Antiproliferative activity against human Jurkat cells after 72 hrs by MTT assay; type: functional, cell-based
[4] = tested on: K562; assay: Antiproliferative activity against human K562 cells after 72 hrs by MTT assay; type: functional, cell-based; details: K562, 72 h
[5] = tested on: Jurkat; assay: Cell cycle arrest in human Jurkat cells assessed as accumulation at G2/M phase at 1.25 uM after 24 hrs using propidium iodide staining by flow cytometry relative to control; type: functional
Outline: (§1)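 Exponentially growing cells (5 × 10^5) exposed to graded compound levels, 0.312 to 5 μM, for 24 or 48 h; collected, fixed in ice-cold 70% ethanol, treated with lysis buffer containing RNase A and 0.1% Triton X-100, stained with propidium iodide; DNA content read by flow cytometry. Mean ± SEM of two independent experiments.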

[6] = tested on: HeLa; assay: Cell cycle arrest in human HeLa cells assessed as accumulation at G2/M phase at 1.25 uM after 24 hrs using propidium iodide staining by flow cytometry relative to control; type: functional; outline: as §1
[7] = tested on: HeLa; assay: Upregulation of cyclin B1 protein expression in human HeLa cells after 24 to 48 hrs by Western blot analysis; type: functional, cell-based
Outline: (§2)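 Treated cells washed twice in ice-cold PBS, lysed 30 min on ice, lysate cleared at 15000×g, 4 °C, 10 min; protein by BCA. 20 μg per lane on SDS-PAGE (7.5–15%), PVDF transfer, overnight block at 4 °C; primary antibodies 2 h at room temperature, peroxidase secondaries 60 min, ECL detection; β-actin loading control.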

[8] = tested on: HeLa; assay: Induction of apoptosis in human HeLa cells assessed as loss of mitochondrial membrane potential after 24 to 48 hrs using Rho123 staining by flow cytometry; type: functional, cell-based
Outline: (§3)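 After 24 or 48 h exposure, HeLa cells were pelleted, resuspended in HBSS with 0.1 μM rhodamine 123, held 20 min at 37 °C, spun and resuspended in HBSS; fluorescence read by flow cytometry. Mean ± S.E.M. of 3 independent experiments.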

[9] = tested on: HeLa; assay: Induction of apoptosis in human HeLa cells assessed as ROS production after 24 to 48 hrs using H2-DCFDA staining by flow cytometry; type: functional, cell-based
Outline: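 ROS probe: after 24 or 48 h exposure, HeLa cells resuspended in HBSS with 0.1 μM H2DCFDA, incubated 30 min at 37 °C, spun and resuspended in HBSS; fluorescence recorded by flow cytometry, excitation 488 nm, emission 530 nm.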

[10] = tested on: HeLa; assay: Induction of apoptosis in human HeLa cells assessed as caspase-3-mediated cleavage of PARP after 24 to 48 hrs; type: functional, cell-based; outline: as §2
[11] = tested on: HeLa; assay: Induction of apoptosis in human HeLa cells assessed as viable cells at 2.5 uM after 24 hrs using FITC-conjugated annexin V and propidium iodide staining by flow cytometry assay (RVb = 94.7 %); type: functional; details: read-out: Activity
[12] = tested on: HeLa; assay: Induction of apoptosis in human HeLa cells assessed as viable cells at 1.25 uM after 24 hrs using FITC-conjugated annexin V and propidium iodide staining by flow cytometry assay (RVb = 94.7 %); type: functional; details: read-out: Activity
[13] = tested on: HeLa; assay: Induction of apoptosis in human HeLa cells assessed as viable cells at 0.62 uM after 24 hrs using FITC-conjugated annexin V and propidium iodide staining by flow cytometry assay (RVb = 94.7 %); type: functional; details: read-out: Activity
[14] = tested on: HeLa; assay: Induction of apoptosis in human HeLa cells assessed as early apoptotic cells at 5 uM after 24 hrs using FITC-conjugated annexin V and propidium iodide staining by flow cytometry assay (RVb = 1.5 %); type: functional
[15] = tested on: HeLa; assay: Induction of apoptosis in human HeLa cells assessed as early apoptotic cells at 2.5 uM after 24 hrs using FITC-conjugated annexin V and propidium iodide staining by flow cytometry assay (RVb = 1.5 %); type: functional
[16] = tested on: HeLa; assay: Induction of apoptosis in human HeLa cells assessed as early apoptotic cells at 1.25 uM after 24 hrs using FITC-conjugated annexin V and propidium iodide staining by flow cytometry assay (RVb = 1.5 %); type: functional
[17] = tested on: HeLa; assay: Induction of apoptosis in human HeLa cells assessed as early apoptotic cells at 0.62 uM after 24 hrs using FITC-conjugated annexin V and propidium iodide staining by flow cytometry assay (RVb = 1.5 %); type: functional
[18] = tested on: HeLa; assay: Induction of apoptosis in human HeLa cells assessed as late apoptotic cells at 1.25 uM after 24 hrs using FITC-conjugated annexin V and propidium iodide staining by flow cytometry assay (RVb = 1.9 %); type: functional
[19] = tested on: HeLa; assay: Induction of apoptosis in human HeLa cells assessed as late apoptotic cells at 0.62 uM after 24 hrs using FITC-conjugated annexin V and propidium iodide staining by flow cytometry assay (RVb = 1.9 %); type: functional
[20] = tested on: HeLa; assay: Induction of apoptosis in human HeLa cells assessed as necrotic cells at 1.25 uM after 24 hrs using FITC-conjugated annexin V and propidium iodide staining by flow cytometry assay (RVb = 1.9 %); type: functional
[21] = tested on: HeLa; assay: Induction of apoptosis in human HeLa cells assessed as necrotic cells at 0.62 uM after 24 hrs using FITC-conjugated annexin V and propidium iodide staining by flow cytometry assay (RVb = 1.9 %); type: functional
[22] = tested on: Jurkat; assay: Cell cycle arrest in human Jurkat cells assessed as accumulation at G2/M phase after 24 hrs using propidium iodide staining by flow cytometry; type: functional, cell-based; outline: as §1
[23] = tested on: Jurkat; assay: Cell cycle arrest in human Jurkat cells assessed as accumulation at G1 phase at 1.25 uM after 24 hrs using propidium iodide staining by flow cytometry relative to control; type: functional; outline: as §1
[24] = tested on: HeLa; assay: Cell cycle arrest in human HeLa cells assessed as reduction of cells at S phase at 1.25 uM after 24 hrs using propidium iodide staining by flow cytometry; type: functional, cell-based; outline: as §1
[25] = tested on: HeLa; assay: Cell cycle arrest in human HeLa cells assessed as hypodiploid peak at sub-G1 phase at 0.312 to 5 uM uM after 48 hrs using propidium iodide staining by flow cytometry; type: functional, cell-based; outline: as §1
[26] = tested on: Jurkat; assay: Cell cycle arrest in human Jurkat cells assessed as hypodiploid peak at sub-G1 phase at 0.312 to 5 uM uM after 48 hrs using propidium iodide staining by flow cytometry; type: functional, cell-based; outline: as §1
[27] = tested on: HeLa; assay: Upregulation of cdc25c protein expression in human HeLa cells at 0.6 to 2.5 uM after 24 to 48 hrs by Western blot analysis; type: functional, cell-based; outline: as §2
[28] = tested on: HeLa; assay: Induction of apoptosis in human HeLa cells assessed as loss of mitochondrial membrane potential at 0.625 to 2.5 uM using Rho123 staining by flow cytometry; type: functional, cell-based; details: TDE = time-dependent effect; outline: as §3
[29] = tested on: HeLa; assay: Induction of apoptosis in human HeLa cells assessed as caspase-3-mediated cleavage of PARP after 24 hrs by Western blot analysis; type: functional, cell-based; outline: as §2
[30] = tested on: HeLa; assay: Induction of apoptosis in human HeLa cells assessed as caspase-3-mediated cleavage of PARP after 48 hrs by Western blot analysis; type: functional, cell-based; outline: as §2
[31] = tested on: HeLa; assay: Induction of apoptosis in human HeLa cells assessed as increase of Bax protein expression up to 2.5 uM after 24 to 48 hrs by Western blot analysis; type: functional, cell-based; outline: as §2

IC50 [1]: 1400 nM | IC50 [2]: 500 nM | IC50 [3]: 300 nM | IC50 [4]: 200 nM
Compound: CCOc1ccc(Nc2c(C(=O)c3cc(OC)c(OC)c(OC)c3)sc3ccccc23)cc1
Activity [5]: 70% | Activity [6]: 85% | Activity [7]: Dose-dependent effect | Activity [8]: Dose-dependent effect | Activity [9]: Active | Activity [10]: Dose-dependent effect | viability at 2.5 µM [11]: 49.4% | viability at 1.25 µM [12]: 63.7% | viability at 0.62 µM [13]: 64.9% | Activity [14]: 7.2% | Activity [15]: 6.4% | Activity [16]: 6.8% | Activity [17]: 5.2% | Activity [18]: 16% | Activity [19]: 14.4% | Activity [20]: 13.4% | Activity [21]: 15.5% | Activity [22]: Dose-dependent effect | Activity [23]: 10% | Activity [24]: Active | Activity [25]: Active | Activity [26]: Active | Activity [27]: Active | Activity [28]: tde | Activity [29]: Active | Activity [30]: Active | Activity [31]: inactive
